Results from ChEMBL document CHEMBL1140053, “Discovery of antimycobacterial spiro-piperidin-4-ones: an atom economic, stereoselective synthesis, and biological intervention” (J Med Chem, 2008).
In brackets after ≈: the same amount, converted by molar mass.

Key:
[1] = tested on: Mycobacterium tuberculosis; assay: Antimycobacterial activity against Mycobacterium tuberculosis H37Rv by agar dilution method; type: functional
[2] = tested on: Mycolicibacterium smegmatis; assay: Antimycobacterial activity against Mycobacterium smegmatis MC2 by agar dilution method; type: functional
Vero = assay: Cytotoxicity against african green monkey Vero cells after 72 hrs by MTT assay; type: cell-based; details: Chlorocebus sabaeus
[3] = Selectivity index, ratio of IC50 for african green monkey Vero cells to MIC for mycobacterium; type: functional
Method in brief: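 Selectivity index taken as IC50/MIC. IC50 comes from Vero cells exposed to serial dilutions up to 62.5 µg/mL for 72 h, with viability read by MTT conversion to formazan. MIC comes from agar dilution in Middlebrook 7H11 with OADC at pH 7.40, run in duplicate, and is the lowest concentration giving complete growth inhibition.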

[4] = tested on: Mycobacterium tuberculosis; assay: Antimycobacterial activity against Mycobacterium tuberculosis H37Rv ATCC 35801 infected in CD1 mouse assessed as bacterial load in spleen at 25 mg/kg, ip after 10 days; type: functional; details: route intraperitoneal
Method in brief: (§1)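 Six-week-old female CD-1 mice, six per group, infected via caudal vein with approximately 10⁷ viable organisms. Intraperitoneal dosing at 25 mg/kg began 10 days post-inoculation and continued for 10 days. At 35 days post-infection, spleens and right lungs were homogenized and plated in serial 10-fold dilutions on 7H10 agar, incubated at 37 °C, 4 weeks. CFU compared with vehicle-treated controls.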

[5] = tested on: Mycobacterium tuberculosis; assay: Antimycobacterial activity against Mycobacterium tuberculosis H37Rv ATCC 35801 infected in CD1 mouse assessed as bacterial load in lungs at 25 mg/kg, ip after 10 days; type: functional; details: route intraperitoneal; method in brief: as §1

SMILES	MIC [1] [mg/L]	MIC [2] [mg/L]	IC50 (Vero) [µM]	Selectivity Index [3]	log10cfu [4]	log10cfu [5]
CN1C/C(=C\c2ccc(F)cc2)C(=O)[C@]2(C1)[C@@H](c1ccc(F)cc1)CN(C)[C@@]21C(=O)Nc2ccccc21	6.27 (≈ 12.6 µM)	50.1 (≈ 100 µM)				
CN1C/C(=C\c2ccc(Cl)cc2Cl)C(=O)[C@]2(C1)[C@@H](c1ccc(Cl)cc1Cl)[C@@H]1CCCN1[C@@]21C(=O)Nc2ccccc21 (racemic)	19.9 (≈ 31.8 µM)	79.7 (≈ 127 µM)				
COc1ccccc1/C=C1\CN(C)C[C@@]2(C1=O)[C@@H](c1ccccc1OC)[C@@H]1CCCN1[C@@]21C(=O)Nc2ccccc21 (racemic)	0.71 (≈ 1.29 µM)	2.84 (≈ 5.17 µM)	114			
CN1C/C(=C\c2cccs2)C(=O)[C@]2(C1)[C@@H](c1cccs1)CN(C)[C@@]21C(=O)Nc2ccccc21 (racemic)	1.64 (≈ 3.45 µM)	6.59 (≈ 13.9 µM)	132			
CN1C/C(=C\c2ccco2)C(=O)[C@]2(C1)[C@@H](c1ccco1)[C@@H]1CCCN1[C@@]21C(=O)Nc2ccccc21 (racemic)	53.3 (≈ 114 µM)	107 (≈ 227 µM)				
CN1C/C(=C\c2cccs2)C(=O)[C@]2(C1)[C@@H](c1cccs1)[C@@H]1CCCN1[C@@]21C(=O)Nc2ccccc21 (racemic)	0.38 (≈ 0.757 µM)	3.11 (≈ 6.2 µM)	125			
CN1C/C(=C\c2ccccc2Cl)C(=O)[C@]2(C1)[C@@H](c1ccccc1Cl)CN(C)[C@@]21C(=O)Nc2ccccc21 (racemic)	0.17 (≈ 0.319 µM)	1.47 (≈ 2.76 µM)	117			
CN1C/C(=C\c2ccc(F)cc2)C(=O)[C@]2(C1)[C@@H](c1ccc(F)cc1)[C@H](c1ccccc1)N[C@@]21C(=O)Nc2ccccc21 (racemic)	0.07 (≈ 0.125 µM)	0.69 (≈ 1.23 µM)	111	1634	5.2	6.01
CN1C/C(=C\c2cccc(F)c2)C(=O)[C@]2(C1)[C@@H](c1cccc(F)c1)CN(C)[C@@]21C(=O)Nc2ccccc21 (racemic)	1.56 (≈ 3.12 µM)	6.27 (≈ 12.6 µM)	125			
CN1C/C(=C\c2ccc(Cl)cc2)C(=O)[C@]2(C1)[C@@H](c1ccc(Cl)cc1)[C@@H]1CCCN1[C@@]21C(=O)Nc2ccccc21 (racemic)	22.7 (≈ 40.7 µM)	90.9 (≈ 163 µM)				
CN1C/C(=C\c2ccccc2Cl)C(=O)[C@]2(C1)[C@@H](c1ccccc1Cl)[C@@H]1CCCN1[C@@]21C(=O)Nc2ccccc21 (racemic)	0.35 (≈ 0.627 µM)	5.69 (≈ 10.2 µM)	114			
CN1C/C(=C\c2ccc(Cl)cc2Cl)C(=O)[C@]2(C1)[C@@H](c1ccc(Cl)cc1Cl)CN(C)[C@@]21C(=O)Nc2ccccc21 (racemic)	1.29 (≈ 2.15 µM)	5.21 (≈ 8.66 µM)	104			
CN1C/C(=C\c2ccccc2)C(=O)[C@]2(C1)[C@@H](c1ccccc1)[C@H](c1ccccc1)N[C@@]21C(=O)Nc2ccccc21 (racemic)	0.74 (≈ 1.41 µM)	2.97 (≈ 5.65 µM)	119			
CN1C/C(=C\c2ccco2)C(=O)[C@]2(C1)[C@@H](c1ccco1)[C@H](c1ccccc1)N[C@@]21C(=O)Nc2ccccc21 (racemic)	24.8 (≈ 49 µM)	49.5 (≈ 97.9 µM)				
CN1C/C(=C\c2cccc(F)c2)C(=O)[C@]2(C1)[C@@H](c1cccc(F)c1)[C@H](c1ccccc1)N[C@@]21C(=O)Nc2ccccc21 (racemic)	2.78 (≈ 4.95 µM)	5.58 (≈ 9.94 µM)	111			
Cc1ccc(/C=C2\CN(C)C[C@@]3(C2=O)[C@@H](c2ccc(C)cc2)[C@H](c2ccccc2)N[C@@]32C(=O)Nc3ccccc32)cc1 (racemic)	0.71 (≈ 1.28 µM)	2.82 (≈ 5.09 µM)	113			
COc1ccc(/C=C2\CN(C)C[C@@]3(C2=O)[C@@H](c2ccc(OC)cc2)[C@H](c2ccccc2)N[C@@]32C(=O)Nc3ccccc32)cc1 (racemic)	0.67 (≈ 1.14 µM)	1.33 (≈ 2.27 µM)	107			
CN1C/C(=C\c2ccc(Cl)cc2Cl)C(=O)[C@]2(C1)[C@@H](c1ccc(Cl)cc1Cl)[C@H](c1ccccc1)N[C@@]21C(=O)Nc2ccccc21 (racemic)	2.35 (≈ 3.54 µM)	9.43 (≈ 14.2 µM)	94.3			
CN1C/C(=C\c2ccc(Cl)cc2)C(=O)[C@]2(C1)[C@@H](c1ccc(Cl)cc1)[C@H](c1ccccc1)N[C@@]21C(=O)Nc2ccccc21 (racemic)	5.27 (≈ 8.86 µM)	42.1 (≈ 70.8 µM)				
COc1ccc(/C=C2\CN(C)C[C@@]3(C2=O)[C@@H](c2ccc(OC)cc2)[C@@H]2CCCN2[C@@]32C(=O)Nc3ccccc32)cc1 (racemic)	5.7 (≈ 10.4 µM)	45.5 (≈ 82.8 µM)				
COc1ccccc1/C=C1\CN(C)C[C@@]2(C1=O)[C@@H](c1ccccc1OC)[C@H](c1ccccc1)N[C@@]21C(=O)Nc2ccccc21 (racemic)	1.33 (≈ 2.27 µM)	1.33 (≈ 2.27 µM)	107			

SMILES	MIC [1] [mg/L]	MIC [2] [mg/L]	IC50 (Vero) [µM]	Selectivity Index [3]	log10cfu [4]	log10cfu [5]
CN1C/C(=C\c2ccccc2Cl)C(=O)[C@]2(C1)[C@@H](c1ccccc1Cl)[C@H](c1ccccc1)N[C@@]21C(=O)Nc2ccccc21 (racemic)	2.63 (≈ 4.42 µM)	10.5 (≈ 17.7 µM)	105			
CN1C/C(=C\c2cccc3ccccc23)C(=O)[C@]2(C1)[C@@H](c1cccc3ccccc13)[C@@H]1CCCN1[C@@]21C(=O)Nc2ccccc21 (racemic)	2.65 (≈ 4.49 µM)	10.6 (≈ 18 µM)	106			
CN1C/C(=C\c2cccc3ccccc23)C(=O)[C@]2(C1)[C@@H](c1cccc3ccccc13)CN(C)[C@@]21C(=O)Nc2ccccc21 (racemic)	11.1 (≈ 19.7 µM)	22.2 (≈ 39.4 µM)				
Cc1ccccc1/C=C1\CN(C)C[C@@]2(C1=O)[C@@H](c1ccccc1C)[C@H](c1ccccc1)N[C@@]21C(=O)Nc2ccccc21 (racemic)	2.82 (≈ 5.09 µM)	11.3 (≈ 20.4 µM)	113			
CN1C/C(=C\c2cccc3ccccc23)C(=O)[C@]2(C1)[C@@H](c1cccc3ccccc13)[C@H](c1ccccc1)N[C@@]21C(=O)Nc2ccccc21 (racemic)	5.01 (≈ 8.01 µM)	20 (≈ 32 µM)				
CN1C/C(=C\c2cccs2)C(=O)[C@]2(C1)[C@@H](c1cccs1)[C@H](c1ccccc1)N[C@@]21C(=O)Nc2ccccc21 (racemic)	11.6 (≈ 21.6 µM)	11.6 (≈ 21.6 µM)				
CN1C/C(=C\c2cccc(F)c2)C(=O)[C@]2(C1)[C@@H](c1cccc(F)c1)[C@@H]1CCCN1[C@@]21C(=O)Nc2ccccc21 (racemic)	5.96 (≈ 11.3 µM)	23.8 (≈ 45.3 µM)				
Cc1ccc(/C=C2\CN(C)C[C@@]3(C2=O)[C@@H](c2ccc(C)cc2)CN(C)[C@@]32C(=O)Nc3ccccc32)cc1 (racemic)	6.37 (≈ 13 µM)	50.9 (≈ 104 µM)				
CN1C/C(=C\c2ccccc2)C(=O)[C@]2(C1)[C@@H](c1ccccc1)[C@@H]1CCCN1[C@@]21C(=O)Nc2ccccc21 (racemic)	25.6 (≈ 52.2 µM)	102 (≈ 209 µM)				
COc1ccc(/C=C2\CN(C)C[C@@]3(C2=O)[C@@H](c2ccc(OC)cc2)CN(C)[C@@]32C(=O)Nc3ccccc32)cc1 (racemic)	0.75 (≈ 1.43 µM)	2.98 (≈ 5.69 µM)	120			
Cc1ccc(/C=C2\CN(C)C[C@@]3(C2=O)[C@@H](c2ccc(C)cc2)[C@@H]2CCCN2[C@@]32C(=O)Nc3ccccc32)cc1 (racemic)	12.1 (≈ 23.4 µM)	24.2 (≈ 46.7 µM)				
Cc1ccccc1/C=C1\CN(C)C[C@@]2(C1=O)[C@@H](c1ccccc1C)[C@@H]1CCCN1[C@@]21C(=O)Nc2ccccc21 (racemic)	12.1 (≈ 23.4 µM)	24.2 (≈ 46.7 µM)				
COc1ccccc1/C=C1\CN(C)C[C@@]2(C1=O)[C@@H](c1ccccc1OC)CN(C)[C@@]21C(=O)Nc2ccccc21 (racemic)	0.36 (≈ 0.688 µM)	2.98 (≈ 5.69 µM)	120			
CN1C/C(=C\c2ccc(F)cc2)C(=O)[C@]2(C1)[C@@H](c1ccc(F)cc1)[C@@H]1CCCN1[C@@]21C(=O)Nc2ccccc21 (racemic)	2.97 (≈ 5.65 µM)	23.8 (≈ 45.3 µM)	119			
CN1C/C(=C\c2ccc(Cl)cc2)C(=O)[C@]2(C1)[C@@H](c1ccc(Cl)cc1)CN(C)[C@@]21C(=O)Nc2ccccc21 (racemic)	2.93 (≈ 5.5 µM)	5.88 (≈ 11 µM)	117			
CN1C/C(=C\c2ccccc2)C(=O)[C@]2(C1)[C@@H](c1ccccc1)CN(C)[C@@]21C(=O)Nc2ccccc21 (racemic)	13.5 (≈ 29.1 µM)	54 (≈ 116 µM)				
CN1C/C(=C\c2ccco2)C(=O)[C@]2(C1)[C@@H](c1ccco1)CN(C)[C@@]21C(=O)Nc2ccccc21 (racemic)	1.76 (≈ 3.97 µM)	0.88 (≈ 1.98 µM)	141			
Cc1ccccc1/C=C1\CN(C)C[C@@]2(C1=O)[C@@H](c1ccccc1C)CN(C)[C@@]21C(=O)Nc2ccccc21 (racemic)	0.39 (≈ 0.793 µM)	1.59 (≈ 3.23 µM)	127			
O=C(O)c1cn(C2CC2)c2cc(N3CCNCC3)c(F)cc2c1=O [CIPROFLOXACIN]		2.35 (≈ 7.09 µM)				
NNC(=O)c1ccncc1 [ISONIAZID]	0.36 (≈ 2.63 µM)	45.6 (≈ 332 µM)			4.92	5.61
